In ChEMBL document CHEMBL1132698, “3-(Piperazinylpropyl)indoles: selective, orally bioavailable h5-HT1D receptor agonists as potential antimigraine agents” (J Med Chem, 1999):

What was measured:
[1] = biological target: 5-hydroxytryptamine receptor 1B (Homo sapiens, UniProt P28222); test: Displacement of [3H]5-HT binding from cloned human 5-hydroxytryptamine 1B receptor stably expressed in CHO cells.; format: cell-based
[2] = biological target: T1, 5-hydroxytryptamine receptor 1D (Homo sapiens, UniProt P28221); test: Displacement of [3H]5-HT binding to the cloned human 5-hydroxytryptamine 1D receptor stably expressed in CHO cells; format: cell-based
Method in brief: (§1)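 Membranes from CHO cells stably expressing human 5-HT1D receptor were washed, pre-incubated 10 min at 37 °C, then assayed at 0.2 mg protein/mL in 50 mM Tris-HCl pH 7.7 with 4 mM CaCl2, 0.01 mM pargyline and 0.1% ascorbate. […] Filtration and counting followed; IC50 came from nonlinear regression; ≥3 experiments, geometric means.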

[3] = biological target: T1, 5-hydroxytryptamine receptor 1D; test: Stimulation of [35S]GTP-gamma-S, binding in CHO cells expressing the human 5-hydroxytryptamine 1D receptor.; format: functional, cell-based
Method in brief: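 Membranes from CHO cells stably expressing human 5-HT1D were used at 40 μg protein/mL in HEPES 20 mM, NaCl 100 mM, MgCl2 10 mM, pargyline, ascorbate, pH 7.4. They were preincubated with 100 μM GDP plus compound for 20 min at 30 °C, then 15 min on ice. 100 pM [35S]GTPγS was added for 30 min at 30 °C, followed by filtration and counting. EC50 and Emax (relative to 5-HT maximum) came from nonlinear regression.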

[4] = biological target: T1, 5-hydroxytryptamine receptor 1D; test: Relative efficacy in stimulation of [35S]GTP-gamma-S, binding in CHO cells compared to 5-HT; format: functional, cell-based
[5] = biological target: T1, 5-hydroxytryptamine receptor 1D; test: Stimulation of [35S]GTP-gamma-S, binding in CHO cells expressing the 5-hydroxytryptamine 1D receptor; format: functional, cell-based
[6] = biological target: T1, 5-hydroxytryptamine receptor 1D; test: Displacement of [3H]5-HT binding from human 5-hydroxytryptamine 1D receptor expressed in CHO cells; format: cell-based
[7] = biological target: T1, 5-hydroxytryptamine receptor 1D; test: Displacement of [3H]5-HT from human 5-hydroxytryptamine 1D receptor expressed in CHO cells; format: cell-based; method in brief: as §1

5-hydroxytryptamine receptor 1B, sequence (P28222 whole entry): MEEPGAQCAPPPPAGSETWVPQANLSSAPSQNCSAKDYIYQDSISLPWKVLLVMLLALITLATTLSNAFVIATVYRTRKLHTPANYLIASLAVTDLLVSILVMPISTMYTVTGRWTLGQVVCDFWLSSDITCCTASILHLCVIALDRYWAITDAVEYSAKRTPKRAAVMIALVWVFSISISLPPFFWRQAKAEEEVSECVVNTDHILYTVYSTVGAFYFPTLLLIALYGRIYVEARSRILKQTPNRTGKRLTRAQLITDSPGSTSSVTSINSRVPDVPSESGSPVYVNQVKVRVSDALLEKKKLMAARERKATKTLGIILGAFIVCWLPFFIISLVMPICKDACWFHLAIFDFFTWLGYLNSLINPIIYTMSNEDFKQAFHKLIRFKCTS
T1 sequence (P28221 whole entry): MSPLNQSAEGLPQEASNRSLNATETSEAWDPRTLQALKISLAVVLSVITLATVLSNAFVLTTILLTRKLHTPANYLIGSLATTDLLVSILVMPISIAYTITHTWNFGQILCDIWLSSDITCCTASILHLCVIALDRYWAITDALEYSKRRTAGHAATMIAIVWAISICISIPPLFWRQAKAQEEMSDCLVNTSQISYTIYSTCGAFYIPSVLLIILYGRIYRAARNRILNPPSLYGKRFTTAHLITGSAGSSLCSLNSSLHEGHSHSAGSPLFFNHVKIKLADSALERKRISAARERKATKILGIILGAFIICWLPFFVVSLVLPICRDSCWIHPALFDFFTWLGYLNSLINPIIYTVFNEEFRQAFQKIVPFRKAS

Structure (SMILES)	IC50 [1] [nM]	IC50 [2] [nM]	EC50 [3] [nM]	Relative efficacy [4] [%]	EC50 [5] [nM]	IC50 [6] [nM]	IC50 [7] [nM]
S=C1CN(CCCc2c[nH]c3ccc(-n4cnnc4)cc23)CCN1Cc1ccccc1	18	0.8	2.3	97			
CC(c1ccccc1)N1CCN(CCCc2c[nH]c3ccc(-n4cnnc4)cc23)CC1 (stereo not drawn)	13	1					
CC(=O)Nc1ccc(CCN2CCN(CCCc3c[nH]c4ccc(-n5cnnc5)cc34)CC2)cc1	260		1.8	85			
NC(=O)C(c1ccccc1)N1CCN(CCCc2c[nH]c3ccc(-n4cnnc4)cc23)CC1 (stereo in doubt; 6q) [listing 1 of 2 here]				61			
Fc1ccc(CN2CCN(CCCc3c[nH]c4ccc(-n5cnnc5)cc34)CC2)cc1	20	0.1	0.3	77			
Fc1ccccc1CCN1CCN(CCCc2c[nH]c3ccc(-n4cnnc4)cc23)CC1	98	0.5	1.4	80			
CC(CN1CCN(CCCc2c[nH]c3ccc(-n4cnnc4)cc23)CC1)c1ccccc1 (stereo not drawn)	45	0.8	0.3	94			
c1ccc(CCCN2CCN(CCCc3c[nH]c4ccc(-n5cnnc5)cc34)CC2)cc1	85	4.9	4	68			
CNCC(c1ccccc1)N1CCN(CCCc2c[nH]c3ccc(-n4cnnc4)cc23)CC1 (stereo not drawn)	17	0.9	1.7	103			
CC(=O)Nc1cccc(CN2CCN(CCCc3c[nH]c4ccc(-n5cnnc5)cc34)CC2)c1	2.4	0.2	0.2	70			
O=C1CN(CCCc2c[nH]c3ccc(-n4cnnc4)cc23)CCN1CCc1ccccc1	78	5.2					
CN1CCN(CCCCc2c[nH]c3ccc(-n4cnnc4)cc23)CC1	5100	210					
CN(C)CCc1c[nH]c2ccc(-n3cnnc3)cc12				115			
c1cc2[nH]cc(CCCN3CCOCC3)c2cc1-n1cnnc1	7.4	8.8					
CC(=O)Nc1ccc(CN2CCN(CCCc3c[nH]c4ccc(-n5cnnc5)cc34)CC2)cc1	56	2.5	6.1	78			
c1ccc(N2CCN(CCCc3c[nH]c4ccc(-n5cnnc5)cc34)CC2)cc1	13	1.4					
c1cc(CN2CCN(CCCc3c[nH]c4ccc(-n5cnnc5)cc34)CC2)ccn1	23	0.6	1	66			
c1cncc(CCN2CCN(CCCc3c[nH]c4ccc(-n5cnnc5)cc34)CC2)c1	93	4.9	7.8	69			
c1cncc(CN2CCN(CCCc3c[nH]c4ccc(-n5cnnc5)cc34)CC2)c1	22	0.3	0.3	69			
O=C1CN(CCCc2c[nH]c3ccc(-n4cnnc4)cc23)CCN1Cc1ccccc1	282	6.6	7.5	85			
NC(=O)C(c1ccccc1)N1CCN(CCCc2c[nH]c3ccc(-n4cnnc4)cc23)CC1 (stereo in doubt; 6p) [listing 1 of 2 here]				77			
NC(=O)C(c1ccccc1)N1CCN(CCCc2c[nH]c3ccc(-n4cnnc4)cc23)CC1 (stereo in doubt; 6q) [listing 2 of 2 here]	55				3.8	2.3	
c1cc2[nH]cc(CCCN3CCNCC3)c2cc1-n1cnnc1	145	31					

Structure (SMILES)	IC50 [1] [nM]	IC50 [2] [nM]	EC50 [3] [nM]	Relative efficacy [4] [%]	EC50 [5] [nM]	IC50 [6] [nM]	IC50 [7] [nM]
c1ccc(CNC[C@@H]2CCN(CCc3c[nH]c4ccc(-n5cnnc5)cc34)C2)cc1	37			102		0.6	
CN(C)C(=O)C(c1ccccc1)N1CCN(CCCc2c[nH]c3ccc(-n4cnnc4)cc23)CC1 (stereo not drawn)	102	1	0.8	68			
Cc1noc(-c2ccc(CCN3CCN(CCCc4c[nH]c5ccc(-n6cnnc6)cc45)CC3)cc2)n1	46	6.9					
c1ccc(CN2CCN(CCCc3c[nH]c4ccc(-n5cnnc5)cc34)CC2)nc1	18	0.4	0.3	67			
CN1CCN(CCc2c[nH]c3ccc(-n4cnnc4)cc23)CC1	304	134		61	105		
CN1CCN(CCCc2c[nH]c3ccc(-n4cnnc4)cc23)CC1	309	33		95	54		
O=C1CN(Cc2ccccc2)CCN1CCCc1c[nH]c2ccc(-n3cnnc3)cc12	3900	173					
NC(=O)C(c1ccccc1)N1CCN(CCCc2c[nH]c3ccc(-n4cnnc4)cc23)CC1 (stereo in doubt; 6p) [listing 2 of 2 here]	13	0.2	0.2				
Fc1ccc(CCN2CCN(CCCc3c[nH]c4ccc(-n5cnnc5)cc34)CC2)cc1				81			
Fc1ccc(CCN2CCN(CCCc3c[nH]c4ccc(-n5cnnc5)cc34)CC2)cc1F	83	0.9	0.7	91			
c1ccc(CCN2CCN(CCCc3c[nH]c4ccc(-n5cnnc5)cc34)CC2)cc1			1.7	73			
c1coc(CN2CCN(CCCc3c[nH]c4ccc(-n5cnnc5)cc34)CC2)c1	18	0.4	0.5	66			
c1c[nH]c(CN2CCN(CCCc3c[nH]c4ccc(-n5cnnc5)cc34)CC2)n1	36	1.6	2	68			
c1cc2[nH]cc(CCN3CCCC3)c2cc1-n1cnnc1				120			
c1ccc(CN2CCN(CCCc3c[nH]c4ccc(-n5cnnc5)cc34)CC2)cc1	11	0.1	0.2	57			
Clc1ccc(CN2CCN(CCCc3c[nH]c4ccc(-n5cnnc5)cc34)CC2)cc1	59	0.5	1.2	63			
OCC(c1ccccc1)N1CCN(CCCc2c[nH]c3ccc(-n4cnnc4)cc23)CC1 (stereo not drawn)	9.5	0.7	0.3	74			
c1cnc(N2CCN(CCCc3c[nH]c4ccc(-n5cnnc5)cc34)CC2)nc1	0.5	0.6	0.6	59			
Fc1cccc(CCN2CCN(CCCc3c[nH]c4ccc(-n5cnnc5)cc34)CC2)c1	72	0.5	1	88			
N#Cc1ccc(CN2CCN(CCCc3c[nH]c4ccc(-n5cnnc5)cc34)CC2)cc1	130	0.7	1.1	71			
c1cc(CN2CCN(CCCc3c[nH]c4ccc(-n5cnnc5)cc34)CC2)co1	27		0.3	70			1.1
FC(F)(F)c1ccc(CN2CCN(CCCc3c[nH]c4ccc(-n5cnnc5)cc34)CC2)cc1	282			82	11	5.2	
